Experimental data from the EternaBench riboswitch data.

Legend:
MS2 coat protein [1] = test: apparent Kd, MS2 coat protein; higher = weaker binding; RNA-MaP array; theophylline 2 mM where present
Method in brief: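 The apparent Kd is reported as the median of filtered per-cluster binding-curve fits. To get these curves, designs transcribed by stalled E. coli RNA polymerase on Illumina sequencing-chip clusters were titrated with SNAP-549-labelled MS2 coat protein from 0.7 or 1.5 nM, doubling to 3 µM. Titrations were run without and then with constant ligand in 100 mM Tris-HCl pH 7.5, 80 mM KCl, 4 mM MgCl2, BSA, DTT, yeast tRNA and Tween-20, and green signal was normalised to red-channel RNA signal and control-cluster median Fmax.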

MS2 coat protein [2] = test: apparent Kd, MS2 coat protein; higher = weaker binding; RNA-MaP array
Method in brief: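 Fluorescently labeled MS2 coat protein, from 1.5 nM to 3 μM, was incubated at room temperature with designed RNAs transcribed on an Illumina sequencing chip from sequenced DNA templates. Times ran from 0.8–1.5 h at the lowest concentrations to 10–20 min at the highest, in Tris-HCl pH 7.5 buffer with KCl, MgCl2, BSA, DTT, tRNA and Tween20, with or without input ligand. Each apparent Kd is the median of per-cluster binding-curve fits, and designs with fewer than 10 measured clusters were excluded.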

[3] = designed as: ON switch for theophylline, no ligand
[4] = ligand present: theophylline, designed as: ON switch for theophylline
[5] = designed as: OFF switch for theophylline, no ligand
[6] = ligand present: theophylline, designed as: OFF switch for theophylline
[7] = designed as: ON switch for flavin mononucleotide, no ligand
[8] = ligand present: flavin mononucleotide, designed as: ON switch for flavin mononucleotide
[9] = designed as: OFF switch for flavin mononucleotide, no ligand
[10] = ligand present: flavin mononucleotide, designed as: OFF switch for flavin mononucleotide

| Sequence | apparent Kd (MS2 coat protein [2]; [7]) | apparent Kd (MS2 coat protein [2]; [8]) | apparent Kd (MS2 coat protein [2]; [9]) | apparent Kd (MS2 coat protein [2]; [10]) | other results |
| --- | --- | --- | --- | --- | --- |
| GAUCUUGCGGGCGCCCGCAAGGUUGCGGAUACCAGCGAGAUUAAUCGCCCUUGGCAGCCGAACAUGAGGAUCACCCAUGUCGGAC | – | – | – | – | apparent Kd (MS2 coat protein [1]; [3]): 9.62 nM; apparent Kd (MS2 coat protein [1]; [4]): 15.3 nM |
| AGUAAUCUAACAGAUACCAGACGGUAUAUAACAUGAGGAUCACCCAUGUCUUGGGUGUACGUCCCUUGGCAGCUGAAAAUGAUAA | – | – | – | – | apparent Kd (MS2 coat protein [1]; [3]): 567 nM; apparent Kd (MS2 coat protein [1]; [4]): 383 nM |
| GAUGAACAUACUGAUACCAGUGUACUGACAUGAGGAUCACCCAUGUUGGGUUUUGUUGUACACCCUUGGCAGCAGAAUGUUUAUC | – | – | – | – | apparent Kd (MS2 coat protein [1]; [5]): 72.2 nM; apparent Kd (MS2 coat protein [1]; [6]): 78.9 nM |
| CUUGUCGUAACUGAUACCAGUGUACUGACAUGAGGAUCACCCAUGUUGGGUUUUGUUGUACACCCUUGGCAGCAGAAUCGAUAAG | – | – | – | – | apparent Kd (MS2 coat protein [1]; [5]): 73.8 nM; apparent Kd (MS2 coat protein [1]; [6]): 121 nM |
| AUAUUAGACCUGGAUACCAGCGACAUGAGGAUCACCCAUGUAUGUGCAUCUGCCAUGAUAUGCCCUUGGCAGCCACCGAGGUCGU | – | – | – | – | apparent Kd (MS2 coat protein [1]; [5]): 11.4 nM; apparent Kd (MS2 coat protein [1]; [6]): 19.1 nM |
| ACAUGAGGAUCACCCAUGUCCUAAAAUGAGGCGAAUACGGCCAAGGAUAUUGGAACAACAGAAGUCAAGAAGGUGGCUAAAUUA | 56.7 nM | 28.3 nM | – | – | – |
| ACCCGACAUGAGGAUCACCCAUGUGGUUUCGGUCGAGGAUAUUCAAUCUGAAUUAUGUAGGAAGAAGGCGAUACCC | 173 nM | 78 nM | – | – | – |
| CAGGCAUGUAUAGGAUAUUGGGCUGGACGCGUUGUCGGUCGUUCCAACAUGAGGAUCACCCAUGUCAAGAAGGAUAUGCAUUCG | 38.8 nM | 27.3 nM | – | – | – |
| AUUGCCCAAGGAUAUCUAUUUAGAAACAUGAGGAUCACCCAUGUCAUAAUGUUAGGCUCAAGAGAAGGUGGAAGCU | – | – | 8.33 nM | 8.37 nM | – |
| AUGUUCCGUUAGAAGGUGUUGAGUGGAGGCUCACAAGGAUAUAACUUCCUCGUCGAUGACAUGAGGAUCACCCAUGUAGCACAA | – | – | 50.3 nM | 38.1 nM | – |
| CACAUGUAAGGAUAUAGUGAACUAAAGCAACUAGAUGUAAACUAGAAGGUACAUGAGGAUCACCCAUGUAAAGG | – | – | 17.3 nM | – | – |
| AAACUACGACAUGAGGAUCACCCAUGUACUCCGCUAACUACACAGGAUAUAGUGAGGCCAGAGCUCUAGAAGGGUGUUAAUACG | 40.3 nM | 28.2 nM | – | – | – |
| AGGCCACAUGAGGAUCACCCAUGUAAGGAUAUUGGAGCAUGGAAACGCUGUGCGCAUGCAAGAAGGUACACGGA | – | – | 24.7 nM | 20.5 nM | – |
| CUCAGCGGGCUAGGAUAUGGCCUGUGGUUUAGGCCAGAAGGAGCUCACUAAGCACAUGAGGAUCACCCAUGUCUCAAUGCCUGA | 14.8 nM | 8.84 nM | – | – | – |
| AAUUCCUGUAAGAAGGGCGAUAUACAUGAGGAUCACCCAUGUCGUUGGAUUGAAGAAAAUCAGACGCAGGAUAUUAUUGGGAAC | 94.3 nM | 40 nM | – | – | – |
| CAAAGUUUUAAGAAGGGAUCGAUUAGAUUCACAUGAGGAUCACCCAUGUAGCCGGGACGGAGAGAUCAGGAUAUUAAAGAUGUC | – | – | 55.8 nM | 31.9 nM | – |
| UCGGUACAUGAGGAUCACCCAUGUCGUCACAGAGCAGGAUAUUCAGGCUUCAGAGGUCGCGAAGAAGGGCUGGUGC | 11.9 nM | 9.02 nM | – | – | – |
| GCAUAACAUGAGGAUCACCCAUGUGAGGAUAUUCCCUCCGGCAAUUGCUCCCAAGAGGGAAGAAGGCACAGUGG | – | – | 146 nM | 66.1 nM | – |
| AGGCCAUCCAAGAAGGCUUACAACAUGAGGAUCACCCAUGUCACGGAGAUGUAUAACAUCUACUAAGAGGAUAUUGGGAGAGCU | 241 nM | 37.4 nM | – | – | – |
| UAAAAGUUAGGAUAUACUAGUGAGCAAUGAAUAACAAAGUAACAUGAGGAUCACCCAUGUAGAAGGAACUGCAG | – | – | 12.1 nM | 12.4 nM | – |
| CAAUCUACCACCGGCCUACUGUACACUCGCCGAGGACCGGUACGGCCGCCACUCGACGUUCGACAUGAGGAUCACCCAUGUGGGU | – | – | – | – | apparent Kd (MS2 coat protein [2]; designed as: OFF switch for tryptophan, no ligand): 168 nM; apparent Kd (MS2 coat protein [2]; ligand present: tryptophan, designed as: OFF switch for tryptophan): 334 nM |
| ACAUGAGGAUCACCCAUGUUUGGGCAAAGAUUGAUUGACACGAGAAGGGCCCGCGUACGUCGUAGGCAGGAUAUCGAGUACCGG | – | – | 32.2 nM | 31.1 nM | – |
| GUACAGGAGGAAGGAUAUAAUGCACAUGAGGAUCACCCAUGUAAGAGGAAAUCACCAUAACUGAUUUAGAAGGACCAGCAAAAC | – | – | 12 nM | 11.3 nM | – |
| UACAAGUACUAGAAGGAUCGAACCGAAGGUGUGAUAGGAUAUAGAGACAUGAGGAUCACCCAUGUAGGAGUGCAGUCAUACAUU | – | – | 27.9 nM | 23.4 nM | – |
| UCAUUGUGAGGAUAUUGAUAGCGGACCUUGAUUCUGUACAACAAGAAGGCACAUGAGGAUCACCCAUGUCAUCA | – | – | 16.4 nM | 58.4 nM | – |
| GCGGACGAUGAGAAGGUAGUAAGGUAGGACAUGAGGAUCACCCAUGUAUGAACUAUCCCAACAACUAAGGAUAUCAGCAACCCU | – | – | 7.34 nM | 5.77 nM | – |
